Reference: ChEMBL document CHEMBL1127085, “Derivatives of 2-(dipropylamino)tetralin: effect of the C8-substituent on the interaction with 5-HT1A receptors” (J Med Chem, 1993)

What was measured:
[1] = biological target: T1, 5-hydroxytryptamine receptor 1A (Rattus norvegicus, UniProt P19327); test: Binding affinity of 5-hydroxytryptamine 1A receptor using [3H]-8-OH-DPAT as radioligand.
T1 sequence (P19327 whole entry): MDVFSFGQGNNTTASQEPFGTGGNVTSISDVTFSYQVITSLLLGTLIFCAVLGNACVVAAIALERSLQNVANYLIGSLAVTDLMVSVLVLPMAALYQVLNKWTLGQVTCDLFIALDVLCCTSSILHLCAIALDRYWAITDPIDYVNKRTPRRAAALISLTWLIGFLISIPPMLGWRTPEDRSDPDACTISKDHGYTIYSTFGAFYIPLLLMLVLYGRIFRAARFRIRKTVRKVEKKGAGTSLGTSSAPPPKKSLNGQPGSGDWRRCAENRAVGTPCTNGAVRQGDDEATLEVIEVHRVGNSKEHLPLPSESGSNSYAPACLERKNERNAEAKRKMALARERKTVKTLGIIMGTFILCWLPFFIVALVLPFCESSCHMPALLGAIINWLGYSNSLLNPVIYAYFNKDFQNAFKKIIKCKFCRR
In short: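 Membranes from cortex and hippocampus of male Sprague-Dawley rats, pooled from at least six rats, preincubated with 10 µM pargyline. Assay used 2 nM [3H]-8-OH-DPAT, test compound at 1-300 nM and 5 mg/mL tissue in 50 mM Tris-HCl with 4.0 mM CaCl2 and 5.7 mM ascorbate, pH 7.5. Incubated 10 min at 37 °C, filtered on GF/B, scintillation counted.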

Rattus norvegicus [2] = test: Induction of clear-cut 5-HT motor syndrome in reserpine (5 mg/Kg, sc) pretreated rats at the dose of 10 uM/Kg; type: functional
[3] = biological target: T2, 5-hydroxytryptamine receptor 1A (Rattus norvegicus) (UniProt P19327); test: Number of rats displaying the 5-HT syndrome or leaving the cage out of the number of rats tested; type: functional
T2 sequence (whole entry): T1 sequence (P19327 whole entry)

Rattus norvegicus [4] = test: Antagonistic effect on body temperature of rat induced by (R)-1 at the dose of 32 and 1.0 umol/kg of compound (R)-1; type: functional
In short: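 Compound (32 µmol/kg sc) or saline injected 10 min before (R)-8-OH-DPAT (1.0 µmol/kg sc). Colonic temperature taken before injection and 30 min later; result is the change from the preinjection value. One-way ANOVA with Tukey HSD test.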

[5] = biological target: T2, 5-hydroxytryptamine receptor 1A (Rattus norvegicus); test: Antagonistic effect on 5-HT syndrome or behavior of rat induced by (R)-1 at the dose of 32 and 1.0 umol/kg of compound (R)-1; type: functional
In short: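 Compound (32 µmol/kg sc) or saline injected 10 min before (R)-8-OH-DPAT (1.0 µmol/kg sc). Flat body posture, forepaw treading and hindlimb abduction scored during 30 min of observation. Results as number of rats showing the behaviour out of number tested; Fisher's exact probability test.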

[6] = biological target: T2, 5-hydroxytryptamine receptor 1A (Rattus norvegicus); test: 5-HT (serotonin) turnover in rat hippocampus; type: functional, tissue-based
In short: (§1)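 Rats given compound sc in 0.9% NaCl (screening dose typically 32 µmol/kg); decapitated about 30 min after dosing. Hippocampus and corpus striatum dissected and frozen. Perchloric acid homogenates analysed by HPLC with electrochemical detection. Turnover taken as 5-HIAA/5-HT or DOPAC/DA, expressed as percent of saline control. Means ± SEM; n = 5-7 controls, 4-6 treated. ANOVA with Tukey test.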

[7] = biological target: T2, 5-hydroxytryptamine receptor 1A (Rattus norvegicus); test: Induction of clear-cut 5-HT motor syndrome in reserpine (5 mg/kg, sc) pretreated rats at the dose of 32 micro mol/kg; type: functional, organism-based
Rattus norvegicus [8] = test: Change in body temperature of rats upon administration after 30 minutes; type: functional
In short: (§2)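 Colonic temperature taken with an electrical thermometer probe 3.5 cm deep, before and 30 min after sc injection in saline. Change reported in °C as mean ± SEM; animal numbers as in the cage-leaving test. ANOVA with Tukey test.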

[9] = biological target: T3, Dopamine receptor (Rattus norvegicus) (UniProt P25115+P19020+P30729+P18901+P61169); test: Dopamine (DA) turnover in rat corpus striatum; type: functional, tissue-based; in short: as §1
[10] = biological target: T2, 5-hydroxytryptamine receptor 1A (Rattus norvegicus); test: Induction of clear-cut 5-HT motor syndrome in normal rats at the dose of 32 micro mol/kg; type: functional
[11] = biological target: T2, 5-hydroxytryptamine receptor 1A (Rattus norvegicus); test: Induction of clear-cut 5-HT motor syndrome in reserpine (5 mg/Kg, sc) pretreated rats at the dose of 32 uM/Kg; type: functional, organism-based
[12] = biological target: T2, 5-hydroxytryptamine receptor 1A (Rattus norvegicus); test: 5-HT (serotonin) turnover in rat hippocampus (p<0.05); type: functional, tissue-based
In short: (§3)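 Rats dosed sc (screening dose typically 32 µmol/kg, in 0.9% NaCl, 2 mL/kg); decapitated 5-10 min after the 30-min rating, […]. Hippocampus dissected and frozen. 5-HIAA/5-HT ratio measured by HPLC with electrochemical detection (+0.85 V) after perchloric acid homogenisation. Reported as percent of saline control, mean ± SEM, n = 4-6 per group; ANOVA with Tukey test.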

[13] = biological target: T3, Dopamine receptor (Rattus norvegicus); test: Effect of accumulation of DOPA in rat striatum at the dose of 32 umol/kg; type: functional, tissue-based
In short: (§4)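 Test compound given sc in 0.9% NaCl. NSD 1015 (287 µmol/kg sc) given 30 min later to inhibit aromatic L-amino acid decarboxylase; rats decapitated after a further 30 min. Hippocampus and striatum stored at -40 °C for up to 1 week. Perchloric acid homogenates with α-methyl-5-hydroxytryptophan internal standard; 5-HTP and DOPA measured by HPLC-EC. Percent of control, means ± SEM; ANOVA with Tukey test.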

[14] = biological target: T2, 5-hydroxytryptamine receptor 1A (Rattus norvegicus); test: Effect of 5-HT accumulation in rat hippocampus at the dose of 32 umol/kg (p<0.01); type: functional, tissue-based; in short: as §4
Rattus norvegicus [15] = test: Change in body temperature of rats upon administration after 30 minutes (p<0.01); type: functional; in short: as §2
[16] = biological target: T2, 5-hydroxytryptamine receptor 1A (Rattus norvegicus); test: 5-HT (serotonin) turnover in rat hippocampus (p<0.01); type: functional, tissue-based; in short: as §3
Rattus norvegicus [17] = test: Induction of clear-cut 5-HT motor syndrome in reserpine (5 mg/Kg, sc) pretreated rats at the dose of 1 uM/Kg; type: functional
Rattus norvegicus [18] = test: Induction of clear-cut 5-HT motor syndrome in normal rats at the dose of 1 uM/Kg; type: functional
Rattus norvegicus [19] = test: Induction of clear-cut 5-HT motor syndrome in normal rats at the dose of 32 umol/kg; type: functional
Rattus norvegicus [20] = species on record: Rattus norvegicus; test: Dopamine (DA) turnover in rat corpus striatum (p<0.01); type: functional; in short: as §1

Row | Structure (SMILES) | Ki [1] [nM] | No. of rats [3] | Turnover [6] | Behavioral effect [7] | Turnover [9] | Behavioral effect [10] | further results
1 | CCCN(CCC)[C@@H]1CCc2cccc(C#N)c2C1 | 19 | – | – | – | – | – | Behavioral effect (Rattus norvegicus [2]): 3
2 | CCCN(CCC)[C@H]1CCc2cccc(-c3ccccc3)c2C1 | – | 4 | 98 | 0 | 99 | 0 | Temperature (Rattus norvegicus [4]): -2.58; Effect [5]: 4; Temperature (Rattus norvegicus [8]): 0.6
3 | CCCCC(=O)c1cccc2c1CC(N(CCC)CCC)CC2 (racemic) | 19 | – | – | – | – | – | Behavioral effect [11]: 4
4 | CCCN(CCC)[C@H]1CCc2cccc(CO)c2C1 | 130 | 0 | – | 0 | 121 | 4 | Turnover [12]: 75; Accumulation [13]: 101; Accumulation [14]: 58; Temperature (Rattus norvegicus [8]): -2.2
5 | C#Cc1cccc2c1C[C@@H](N(CCC)CCC)CC2 | 16 | 0 | – | 4 | 82 | 4 | Accumulation [13]: 95; Accumulation [14]: 31; Temperature (Rattus norvegicus [15]): -2.8; Turnover [16]: 66
6 | CCCN(CCC)C1CCc2cccc(C(N)=O)c2C1 (racemic) | 6 | – | – | – | – | – | Behavioral effect [11]: 4
7 | CCCN(CCC)C1CCc2cccc(OS(=O)(=O)C(F)(F)F)c2C1 (racemic) | – | – | – | 0 | – | – | –
8 | CCCN(CCC)[C@@H]1CCc2cccc(C(C)=O)c2C1 | – | 0 | 68 | – | 106 | – | Behavioral effect (Rattus norvegicus [17]): 4; Behavioral effect (Rattus norvegicus [18]): 4; Temperature (Rattus norvegicus [8]): -2.8
9 | CCCN(CCC)C1CCc2cccc(-c3ccccc3)c2C1 (racemic) | 12 | – | – | 0 | – | – | –
10 | CCCN(CCC)[C@H]1CCc2cccc(C#N)c2C1 | 37 | – | – | – | – | – | Behavioral effect [11]: 4
11 | CCCN(CCC)[C@H]1CCc2cccc(C(C)=O)c2C1 | – | 0 | 71 | – | 111 | – | Behavioral effect (Rattus norvegicus [17]): 4; Behavioral effect (Rattus norvegicus [18]): 4; Temperature (Rattus norvegicus [8]): -2.1
12 | CCCN(CCC)[C@H]1CCc2cccc(C)c2C1 | – | 0 | 79 | 0 | 80 | 4 | Accumulation [13]: 119; Accumulation [14]: 64; Temperature (Rattus norvegicus [15]): -2.3
13 | CCCN(CCC)[C@H]1CCc2cccc(OS(=O)(=O)C(F)(F)F)c2C1 | – | 1 | 84 | – | 104 | – | Behavioral effect (Rattus norvegicus [19]): 0; Temperature (Rattus norvegicus [4]): -3.18; Effect [5]: 4; Temperature (Rattus norvegicus [8]): 0.5
14 | CCCN(CCC)C1CCc2cccc(C(=O)c3ccccc3)c2C1 (racemic) | 2.8 | – | – | – | – | – | –
15 | CCCN(CCC)[C@H]1CCc2ccccc2C1 | – | 5 | 104 | 0 | – | 5 | Temperature (Rattus norvegicus [15]): -1.6; Turnover (Rattus norvegicus [20]): 62
16 | CCCN(CCC)C1CCc2cccc(C(C)=O)c2C1 (racemic) | 0.9 | – | – | – | – | – | Behavioral effect (Rattus norvegicus [17]): 4
17 | CCCN(CCC)C1CCc2cccc(C#N)c2C1 (racemic) | 26 | – | – | – | – | – | Behavioral effect [11]: 3
18 | CCCN(CCC)[C@@H]1CCc2ccccc2C1 | – | 4 | – | 4 | – | – | Behavioral effect (Rattus norvegicus [19]): 4; Temperature (Rattus norvegicus [15]): -1.4; Turnover [16]: 51; Turnover (Rattus norvegicus [20]): 77
19 | CCCN(CCC)[C@@H]1CCc2cccc(-c3ccccc3)c2C1 | – | 3 | 98 | 0 | 85 | 0 | Temperature (Rattus norvegicus [4]): -3.68; Effect [5]: 4; Temperature (Rattus norvegicus [15]): 0.3
20 | CCCN(CCC)[C@H]1CCc2cccc(OC)c2C1 | – | 0 | – | – | 79 | 4 | Turnover [12]: 80; Temperature (Rattus norvegicus [8]): -1.5
21 | CCCN(CCC)C1CCc2cccc(C)c2C1 (racemic) | 42 | – | – | – | – | – | –
